# Laboratory results from article PMC9685603 (ACS Omega, 2022).
# “Also recorded” adds a separate entry of the source.
# Tested on: HEK 293 cells
# Test: MTT cell viability
# Assay type: cell-based, human
# Settings: MTT assay, 48 h, studied concentration range 100–0.01 μM
# In short: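 Seeding in DMEM with 10% FBS was 8000 cells/well for MCF-7 and MDA-MB-468 and 5000 cells/well for HEK 293. Cells were held 24 h at 37 °C, 5% CO2, humidified, then exposed to test compounds at varied concentrations for 48 h. MTT reagent (5 mg/mL) was added for 2–4 h and formazan dissolved in DMSO. Absorbance was read at 570/690 nm and % survival calculated.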
compound,measurement,value
"O=S(=O)(NN=Cc1cn(CCN2CCOCC2)c2ccccc12)c1ccc(Cl)cc1 [Compound 5f, 4-Chloro-N′-((1-(2-morpholinoethyl)-1H-indol-3-yl)methylene)benzenesulfonohydrazide]",toxicity against HEK 293 noncancerous cells,biocompatible; also recorded: nontoxic
